Screening data: PubChem BioAssay, Johns Hopkins Ion Channel Center
RGS4 act = RGS4 potentiators or activators, primary screen, cell-based, HEK293 M3R inducible RGS4, calcium flux; carbachol calcium flux Fluo4; hits give low values; B-score at 10 µM; 310,000 compounds, 0.92% hits; AID 463111, 2010;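 active = B-score of the integrated calcium signal more than 4 SD below the library mean, with starting fluorescence not abnormally high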;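 note: negative B-score means reduced calcium response which marks RGS4 activation or potentiation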
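System: HEK293 FlpIn-TREx cells, stable M3R, doxycycline-inducible RGS4. Timing: overnight RGS4 induction, 30 min dye load 37 °C, 20 min compound RT. Also added: carbachol, ECmax concentration. Measured by: Fluo4 fluorescence kinetic imaging of calcium. Evaluation: integrated calcium ratio converted to B score.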
MrgX1 ag = agonists of human MrgX1 receptor, primary screen, HEK293 cells, Fluo-4 calcium flux | Mas-related G-protein coupled receptor member X1 (Homo sapiens), Q96LB2 | Fluo-4 calcium fluorescence, agonist mode; hits give high values | B-score at 10 µM | 310,000 compounds, 0.44% hits | AID 588627, 2011;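 active = calcium response B-score plate-corrected fluorescence ratio at least 3 library SD, with starting fluorescence B-score inside 5 SD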
Target sequence (Q96LB2 whole entry, looked up): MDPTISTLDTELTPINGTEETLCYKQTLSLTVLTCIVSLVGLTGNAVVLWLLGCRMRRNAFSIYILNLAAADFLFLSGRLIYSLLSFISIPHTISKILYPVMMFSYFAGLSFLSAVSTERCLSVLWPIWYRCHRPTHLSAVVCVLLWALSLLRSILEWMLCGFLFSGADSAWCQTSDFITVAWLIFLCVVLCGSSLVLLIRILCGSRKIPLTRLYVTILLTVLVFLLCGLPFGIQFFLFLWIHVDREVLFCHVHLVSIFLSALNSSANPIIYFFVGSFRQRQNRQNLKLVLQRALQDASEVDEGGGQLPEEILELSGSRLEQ
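Assay system: MrgX1-expressing HEK293 cells / Amount: fifteen thousand cells per well / Doses: test compound in the initial addition of three / Timing: cells plated overnight, dye loaded 0.5 h 37 °C, 0.5 h room temperature / Technique: kinetic calcium dye fluorescence, Fluo-4 NW / Control set: positive and negative controls per plate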
MrgX1 allo act = positive allosteric modulators of MrgX1, primary screen, HEK293 cells, Fluo-4 calcium flux. Mas-related G-protein coupled receptor member X1 (Homo sapiens), Q96LB2. FDSS; hits give high values. B-score at 10 µM. 310,000 compounds, 0.63% hits. AID 588675, 2011;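 active = plate-corrected calcium response at least 3 library SD above typical, normal starting fluorescence, not activating the receptor alone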;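 note: compound read alongside a low EC10 to EC30 dose of BAM8-22 agonist; peak minus trough fluorescence over baseline measured at the second addition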
MrgX1 antagonist = antagonists of human MrgX1 receptor, primary screen, HEK293 cells, Fluo-4 calcium flux | BAM8-22 antagonism; hits give low values | B-score at 10 µM | 310,000 compounds, 1.3% hits;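 active = calcium-response B-score plate-corrected more than 3 library SD below zero, starting fluorescence within 5 deviations, no agonist response on first addition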;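 note: peak minus trough fluorescence over baseline after final BAM8-22 challenge near maximal dose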
RGS4 block = RGS4 inhibitors, primary screen, cell-based, HEK293 M3R inducible RGS4, calcium flux | Fluo-4 calcium flux; hits give high values; triggered by carbachol at its EC20 | B-score at 10 µM | 310,000 compounds, 0.45% hits | AID 463165, 2010 | Regulator of G-protein signaling 4 (Homo sapiens), P49798;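 active = B-score, a plate-corrected calcium signal, over three deviations above library mean, with baseline fluorescence within five deviations of library mean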;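 note: RGS4 expression induced by doxycycline in cells with stable M3 receptor; B-score is computed from the integrated fluorescence ratio over baseline after carbachol; higher B-score means a larger calcium signal and so more RGS4 inhibition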
Target sequence (P49798 whole entry, looked up): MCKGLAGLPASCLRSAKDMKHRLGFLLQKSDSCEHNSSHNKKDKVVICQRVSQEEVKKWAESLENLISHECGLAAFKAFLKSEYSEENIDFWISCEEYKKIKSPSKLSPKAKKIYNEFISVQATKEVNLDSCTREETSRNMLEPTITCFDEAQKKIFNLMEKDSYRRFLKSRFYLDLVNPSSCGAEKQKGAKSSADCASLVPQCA
MrgX1 ant reconf = MrgX1 receptor antagonists, duplicate retest, confirmation, HEK293 cells, Fluo-4 calcium flux; shares compounds with MrgX1 antagonist; BAM8-22 calcium flux; hits give low values; remaining BAM8-22 calcium response % of control (hits give low values), % at 10 µM; 2,300 compounds, 19% hits; AID 602420, 2012;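 active = remaining agonist calcium response no higher than 100% minus 3 SD of agonist-only control wells, with starting fluorescence near control levels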;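 note: agonist BAM8-22 given at a near maximal EC90 to ECmax level; peak minus minimum fluorescence divided by baseline after agonist addition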
HEK293 Ca flux = nonspecific calcium signal in parental HEK293, confirmation, counter-screen for MrgX1 antagonist project, parental HEK293 cells, Fluo-4 calcium flux; fluorescence ratio F(max-min)/F0 at 10 µM; Fluo-4 calcium fluorescence, FDSS; 4,000 compounds, 2% hits; shares compounds with MrgX1 antagonist;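 active = duplicate-averaged calcium fluorescence ratio at least three times the standard deviation of buffer wells, a nonspecific response in parental cells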
HEK293 Ca counter = calcium response in parental HEK293 cells, primary screen, counter-screen for MrgX1 allosteric activator project, cell-based, Fluo-4 calcium flux, duplicate | shares compounds with MrgX1 antagonist | Fluo-4 fluorescence ratio; hits give high values | fluorescence ratio F(max-min)/F0 at 10 µM | 4,000 compounds, 0.4% hits;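 active = calcium fluorescence ratio, averaged over duplicates, at least 3 SD of the buffer-well ratio, meaning a nonspecific response in receptor-free cells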;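 note: untransfected parental HEK293 lacking MrgX1 used as counterscreen for MrgX1 allosteric activators; fluorescence change taken during the second addition on a kinetic imager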
HEK293 Ca cntr2 = calcium response in parental HEK293 cells, primary screen, counter-screen for MrgX1 agonist project, cell-based, Fluo-4 calcium flux, duplicate, agonist mode; shares compounds with MrgX1 antagonist; Fluo-4 calcium fluorescence (FDSS); hits give high values; fluorescence ratio F(max-min)/F0 at 10 µM; 4,000 compounds, 8.7% hits;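 active = calcium fluorescence ratio at least three times the spread of buffer wells, meaning a non-specific response in parental cells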
* = called active by the depositor; i = inactive; . = no result given. Most compounds without a hit are left out; they make up all but 3.5% or so of the library.

SMILES | RGS4 act | MrgX1 ag | MrgX1 allo act | MrgX1 antagonist | RGS4 block | MrgX1 ant reconf | HEK293 Ca flux | HEK293 Ca counter | HEK293 Ca cntr2
Cc1ccc(C2C3=C(CCCC3=O)N=C3c4ccccc4C(=O)C32)cc1 (centres undefined) | i | i | i | -16* | i | i | i | i | i
Cc1cc(C)n(CC(=O)N/N=C/c2ccc([N+](=O)[O-])s2)n1 | i | i | i | i | i | . | . | . | .
O=C(Nc1ccc(C(=O)O)cc1)Nc1ccc([N+](=O)[O-])cc1 | i | i | i | i | i | . | . | . | .
CCOC(=O)CC1C(=O)NCCN1Cc1cccc(C(F)(F)F)c1 (centres undefined) | i | i | i | -4.7* | i | i | i | i | i
CCOc1ccccc1NC(=O)c1ccc(-n2cncn2)nc1 | i | i | i | i | i | . | . | . | .
Cc1cc(NC(=O)CSc2nc3c(c(-c4cccnc4)c2C#N)CCC3)no1 | i | i | i | -5.3* | i | i | i | i | i
C=C(C)COc1ccc(-c2nc(N)ncc2Oc2ccc(OC)cc2)c(O)c1 | i | i | i | -4.6* | i | i | i | i | i
COc1cc(C(C)=O)ccc1Oc1cc(NN2CCCCC2)c([N+](=O)[O-])cc1[N+](=O)[O-] | i | i | i | i | i | . | . | . | .
Cc1ccc(S(=O)(=O)N2CCC(C(=O)N/N=C/c3ccccc3[N+](=O)[O-])CC2)cc1 | i | i | i | i | i | . | . | . | .
CC1S/C(=N/N=C/c2cccs2)NC1=O (centres undefined) | i | i | i | i | i | . | . | . | .
COc1ccc([N+](=O)[O-])cc1N(CC(=O)NC1CCCCC1)S(C)(=O)=O | i | i | i | i | i | . | . | . | .
CCC(=O)Nc1ccc(NC(=S)Nc2ccccc2)cc1 | i | i | i | -4.8* | i | i | i | i | i
CC(C)CC(=O)Nc1c2c(nn1-c1ccc(F)cc1)CSC2 | i | i | i | -7.7* | i | i | i | i | i
COC(=O)C1CCN(C(=O)C(C)Oc2ccc(Cl)cc2Cl)CC1 (centres undefined) | i | i | i | -9.9* | i | i | i | i | i
CCOc1cc(/C=C/c2nc3cc(C)c(C)cc3s2)ccc1OCC(=O)N1CCOCC1 | i | i | i | i | i | . | . | . | .
CCOC(=O)Cn1cc(C(=O)C(C)(C)C)c2ccccc21 | i | i | i | -4.9* | i | i | i | i | i
Cc1cccc(N(CC(=O)NC2CCCCC2)C(=O)c2c(C)noc2C)c1 | i | i | i | -6.5* | i | i | i | i | i
Brc1ccc(CNc2cc3c(cc2Br)OCCO3)cc1 | i | i | i | -4.5* | i | i | i | i | i
COC(=O)c1c[nH]c(=O)c2ccccc12 | i | i | i | -5.7* | i | i | i | i | i
